Laboratory results from ChEMBL document CHEMBL4428090, “Modeling, Synthesis, and Biological Evaluation of Potential Retinoid X Receptor (RXR)-Selective Agonists: Analogues of 4-[1-(3,5,5,8,8-Pentamethyl-5,6,7,8-tetrahydro-2-naphthyl)ethynyl]benzoic Acid (Bexarotene) and 6-(Ethyl(5,5,8,8-tetrahydronaphthalen-2-yl)amino)nicotinic Acid (NEt-TMN)” (J Med Chem, 2016).
The source made the active and inactive calls. No cut-off for these calls is given here.

Columns and labels:
[1] = target: T1, Retinoid X receptor (Homo sapiens) (UniProt P28702+P48443+P19793); assay: Agonist activity at human RXR binding domain and activation domain expressed in human HCT116 cells assessed as rexinoid activity at 1000 nM incubated for 24 hrs by luciferase reporter gene based mammalian two-hybrid assay relative to bexarotene; assay type: cell-based
Outline: (§1)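 HCT-116 cells plated overnight (80,000/well, DMEM with 10% FBS), co-transfected for 24 h with human RXR binding-domain (bait) and activation-domain (prey) vectors, pFR-Luc Gal4 reporter and renilla control. Treated 24 h at 25, 100 or 1000 nM final; vehicle ethanol or DMSO 0.1%. Dual-luciferase read-out. Three independent assays in triplicate; bexarotene set to 100%.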

[2] = Lipid risk index, ratio of agonist activity at human RXRalpha/LXRalpha expressed in human HCT116 cells assessed as reduction in SREBP-mediated transcription activity to agonist activity at human RXRalpha expressed in human HCT116 cells assessed as increase in RXRE-mediated transcription
Outline: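 Lipid risk index: SREBP-promoter luciferase activity (HCT116, LXRα-transfected, 100 nM compound with or without 100 nM TO901317, 24 h) divided by RXRE activity at 100 nM. The SREBP:RXRE ratio for bexarotene is set to 1.0.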

[3] = target: T1, Retinoid X receptor (Homo sapiens); assay: Agonist activity at human RXR binding domain and activation domain expressed in human HCT116 cells assessed as rexinoid activity at 25 nM incubated for 24 hrs by luciferase reporter gene based mammalian two-hybrid assay relative to bexarotene; assay type: cell-based; outline: as §1
[4] = target: T1, Retinoid X receptor (Homo sapiens); assay: Agonist activity at human RXR binding domain and activation domain expressed in human HCT116 cells assessed as rexinoid activity at 100 nM incubated for 24 hrs by luciferase reporter gene based mammalian two-hybrid assay relative to bexarotene; assay type: cell-based; outline: as §1
HuT78 = assay: Inhibition of HDAC1 gene expression in human HUT78 cells at 100 nM incubated for 48 hrs by quantitative real-time PCR method; assay type: functional
Outline: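 Hut78 cells resuspended in RPMI with 1% FBS, plated 750,000/well and dosed at 100 nM for 48 h. Total RNA extracted, 0.5 µg DNase-treated RNA reverse-transcribed, then qPCR for HDAC1. Quantified by ΔΔCt, normalized to GAPDH and relative to vehicle-treated cells (2^-ΔΔCt).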

[5] = target: T2, Retinoic acid receptor RXR-alpha (Homo sapiens) (UniProt P19793); assay: Agonist activity at human RXRalpha expressed in human HCT116 cells assessed as increase in RXRE-mediated transcription at 100 nM incubated for 24 hrs by RXRE luciferase reporter gene assay relative to bexarotene; assay type: cell-based
T2 sequence (whole entry): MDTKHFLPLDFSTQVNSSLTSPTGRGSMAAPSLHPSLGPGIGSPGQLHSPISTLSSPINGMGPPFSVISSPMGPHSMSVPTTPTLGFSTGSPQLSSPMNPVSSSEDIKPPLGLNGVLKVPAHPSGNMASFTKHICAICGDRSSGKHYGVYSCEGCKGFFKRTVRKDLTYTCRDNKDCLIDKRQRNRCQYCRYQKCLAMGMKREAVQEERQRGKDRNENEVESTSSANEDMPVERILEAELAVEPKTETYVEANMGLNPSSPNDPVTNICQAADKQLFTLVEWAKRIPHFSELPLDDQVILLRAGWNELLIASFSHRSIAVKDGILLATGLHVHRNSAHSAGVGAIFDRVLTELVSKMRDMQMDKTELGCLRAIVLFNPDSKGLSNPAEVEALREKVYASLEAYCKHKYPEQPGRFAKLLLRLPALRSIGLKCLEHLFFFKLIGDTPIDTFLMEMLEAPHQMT
Outline: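 HCT-116 cells (80,000/well) co-transfected for 24 h with 250 ng RXRE-luciferase reporter (DR1 element from the rat cellular retinol binding protein II gene), 25 ng pSG5-human RXRα and 20 ng renilla. Dosed 24 h at 25, 100 or 1000 nM final; ethanol or DMSO vehicle 0.1%. Dual-luciferase read-out. Three independent assays in triplicate; bexarotene = 100%.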

[6] = target: T3, Retinoic acid receptor RXR-alpha/oxysterols receptor LXR-alpha (Homo sapiens, UniProt P19793+Q13133); assay: Agonist activity at human RXRalpha/LXRalpha expressed in human HCT116 cells assessed as reduction in SREBP-mediated transcription activity at 100 nM incubated for 24 hrs by luciferase reporter gene assay in presence of 100 nM LXR agonist TO901317 relative to bexarotene; assay type: cell-based; set-up: scale not given: the % may be the effect or the level left; conditions: 0.1 µM
T3 sequence (P19793 whole entry): T2 sequence (whole entry)
T3 sequence (Q13133 whole entry): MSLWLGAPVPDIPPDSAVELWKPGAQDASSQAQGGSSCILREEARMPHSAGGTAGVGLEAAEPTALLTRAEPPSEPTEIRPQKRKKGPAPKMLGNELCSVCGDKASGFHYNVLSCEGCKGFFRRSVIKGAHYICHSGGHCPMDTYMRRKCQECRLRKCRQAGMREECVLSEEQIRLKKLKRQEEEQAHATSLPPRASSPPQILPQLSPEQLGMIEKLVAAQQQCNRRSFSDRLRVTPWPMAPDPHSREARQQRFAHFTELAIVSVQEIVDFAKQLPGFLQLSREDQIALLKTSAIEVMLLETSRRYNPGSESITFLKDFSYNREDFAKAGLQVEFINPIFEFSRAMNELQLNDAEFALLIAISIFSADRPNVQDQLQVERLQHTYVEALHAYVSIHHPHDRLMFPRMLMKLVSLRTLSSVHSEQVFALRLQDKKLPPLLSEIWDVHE
Outline: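 HCT116 cells co-transfected for 24 h with 100 ng pBP1c(6500)-Luc (about 6500 bp murine SREBP-1c promoter), 10 ng human LXRα and 20 ng renilla. Treated 24 h with compound at 100 nM, alone or with 100 nM TO901317. Luciferase output. Three independent assays in triplicate; bexarotene = 100%.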

[7] = target: T2, Retinoic acid receptor RXR-alpha (Homo sapiens); assay: Agonist activity at human RXRalpha expressed in human HCT116 cells assessed as increase in RXRE-mediated transcription incubated for 24 hrs by RXRE luciferase reporter gene assay; assay type: cell-based

T1 sequence (P28702 whole entry, looked up, one chain of several, the tested form may be a part): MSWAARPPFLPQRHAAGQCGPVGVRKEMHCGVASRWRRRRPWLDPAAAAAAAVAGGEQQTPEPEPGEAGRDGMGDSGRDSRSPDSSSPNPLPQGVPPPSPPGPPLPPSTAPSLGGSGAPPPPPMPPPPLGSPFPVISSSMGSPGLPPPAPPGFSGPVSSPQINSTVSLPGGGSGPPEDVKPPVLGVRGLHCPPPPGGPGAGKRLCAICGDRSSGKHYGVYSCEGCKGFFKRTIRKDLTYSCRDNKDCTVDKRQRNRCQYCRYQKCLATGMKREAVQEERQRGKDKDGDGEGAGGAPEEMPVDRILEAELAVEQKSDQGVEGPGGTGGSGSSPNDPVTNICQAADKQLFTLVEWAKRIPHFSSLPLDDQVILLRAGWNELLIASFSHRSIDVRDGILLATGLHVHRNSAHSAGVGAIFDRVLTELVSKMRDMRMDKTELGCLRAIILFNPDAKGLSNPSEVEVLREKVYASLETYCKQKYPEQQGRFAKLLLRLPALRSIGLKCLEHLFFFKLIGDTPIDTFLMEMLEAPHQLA
T1 sequence (P48443 whole entry, looked up, one chain of several, the tested form may be a part): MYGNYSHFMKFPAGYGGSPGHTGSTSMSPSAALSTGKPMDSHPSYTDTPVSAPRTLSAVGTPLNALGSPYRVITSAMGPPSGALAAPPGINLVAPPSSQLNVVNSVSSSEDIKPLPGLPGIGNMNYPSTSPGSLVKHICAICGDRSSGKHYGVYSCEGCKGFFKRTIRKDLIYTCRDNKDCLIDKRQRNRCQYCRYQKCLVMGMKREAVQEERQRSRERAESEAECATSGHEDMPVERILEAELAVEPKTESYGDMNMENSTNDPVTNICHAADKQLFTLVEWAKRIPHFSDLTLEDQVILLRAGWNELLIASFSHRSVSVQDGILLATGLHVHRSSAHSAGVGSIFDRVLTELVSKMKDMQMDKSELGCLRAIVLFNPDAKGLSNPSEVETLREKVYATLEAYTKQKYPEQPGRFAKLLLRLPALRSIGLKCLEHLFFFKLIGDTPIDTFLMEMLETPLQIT

SMILES | Activity [1] | fold change (FC) [3] | Activity [4] | Activity [5] | Activity [6] | Activity [7] | Activity [3] | fold change (FC) ([4]; in the assay text read “relative to activity at 25 nM” for “relative to bexarotene”) | Ratio [2] | inhibition at 0.1 µM (HuT78; HuT78, 48 h) | inhibition (HuT78)
CCN(c1ncc(C(=O)O)cn1)c1cc2c(cc1C)C(C)(C)CCC2(C)C | 35 to 58% | 2 | 135 to 146% | 68 to 89% | 13 to 17% | – | – | – | 0.49 - 0.51 | 28% | –
CCN(c1ccc2c(c1)C(C)(C)CCC2(C)C)c1cnc(C(=O)O)cn1 | 35 to 58% | – | – | – | 33% | inactive | 11.3% | 5 to 16 | 0.48 - 0.65 | – | –
CCN(c1ccc(C(=O)O)c(F)c1)c1cc2c(cc1C)C(C)(C)CCC2(C)C | 51 to 56% | – | Active | 16 to 32% | – | – | 140 to 150% | – | 0.48 - 0.65 | – | –

More lines, main results first:

Activity [1] | fold change (FC) [3] | Activity [4] | Activity [5] | Activity [6] | Activity [7] | Activity [3] | fold change (FC) ([4]; in the assay text read “relative to activity at 25 nM” for “relative to bexarotene”) | SMILES | Ratio [2] | inhibition at 0.1 µM (HuT78; HuT78, 48 h) | inhibition (HuT78)
35 to 58% | 2 | 135 to 146% | 68 to 89% | 13 to 17% | – | – | – | CCN(c1ccc2c(c1)C(C)(C)CCC2(C)C)c1ccc(C(=O)O)cn1 | 0.49 - 0.51 | – | inactive
51 to 56% | – | Active | 16 to 32% | – | – | 140 to 150% | – | CCN(c1ccc(C(=O)O)cc1)c1cc2c(cc1C)C(C)(C)CCC2(C)C | 0.48 - 0.65 | – | –
